The values below come from ChEMBL document CHEMBL4145543, “Synthesis and pharmacological evaluation of 6,7-dimethoxy-1,2,3,4-tetrahydroisoquinoline derivatives as sigma-2 receptor ligands” (Eur J Med Chem, 2018).

As a reminder, the Ki is the equilibrium dissociation constant of an inhibitor or competing ligand from its target. The term IC50 denotes the concentration at which inhibition is half-maximal. A low value points to greater potency. A word on the inhibition: it is the drop in the measured response relative to a control, in per cent.

The target of assay [1] is Sigma non-opioid intracellular receptor 1 (Homo sapiens, UniProt Q99720). The assay can be described thus: Binding affinity to sigma-1 receptor (unknown origin).
Assay [2] addresses Sigma intracellular receptor 2 (Homo sapiens, UniProt Q5BJF2). The assay can be described thus: Binding affinity to sigma-2 receptor (unknown origin).
In assay [3] the target is Sigma non-opioid intracellular receptor 1 (Cavia porcellus, UniProt Q60492). As to the kind of experiment: Displacement of [3H]-(+)-pentazocine from sigma-1 receptor in guinea pig brain membranes after 120 mins by microbeta scintillation counting method. The assay is classed as cell membranes, Membrane. Summed up: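 Guinea pig brain membranes (frozen brains minus cerebellum; 300 µg) incubated with 6 nM [3H]-(+)-pentazocine stock (~42 Ci/mmol), 50 mM Tris-HCl pH 8.0, 25 °C, 120 min. Compounds from ethanol, 0.1-1000 nM, 10 points. Ice-cold 10 mM Tris stop, GF/B filtration, scintillation counting. Nonspecific defined with (+)-pentazocine or haloperidol (10 µM).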

Assay [4] addresses T1, Sigma intracellular receptor 2 (Rattus norvegicus, UniProt Q5U3Y7).
T1 sequence (Q5U3Y7 whole entry): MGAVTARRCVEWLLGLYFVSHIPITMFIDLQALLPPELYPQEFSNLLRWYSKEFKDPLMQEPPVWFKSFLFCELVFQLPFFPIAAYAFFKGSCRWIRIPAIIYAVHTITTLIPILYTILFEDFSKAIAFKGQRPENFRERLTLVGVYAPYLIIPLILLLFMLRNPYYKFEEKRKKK
The assay can be described thus: Displacement of [3H]DTG from sigma-2 receptor in Sprague-Dawley rat liver membranes after 120 mins in presence of (+)-pentazocine by microbeta scintillation counting method. The assay is classed as cell membranes, Membrane. On the technique in general: In a radioligand displacement assay an active substance lowers the binding of a labelled ligand.

The test system of the next assay is Huh-7. As to the kind of experiment: Cytotoxicity against human HuH7 cells after 48 hrs by CCK8 assay. In kind it is functional, cell-based. The following applies: Huh-7, 48 h. Summed up: (§1)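 Exponentially growing Huh7 or KYSE-140 cells seeded at 4,000 cells/well, adhered overnight, then exposed to 6 concentrations for 48 h; DMSO vehicle control. CCK-8 added, 2 h at 37 °C in dark, absorbance at 450 nm. Viability as percent of control OD; IC50 by curve fitting, at least three experiments.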
Background: Tetrazolium assays rely on reduction of a dye to a coloured formazan, in cell work by metabolically active cells.

For another assay, the system named is KYSE-140. As to the kind of experiment: Cytotoxicity against human KYSE-140 cells after 48 hrs by CCK8 assay. The following applies: KYSE-140, 48 h. In kind it is functional, cell-based. Summed up:
as §1

For assay [5], the target named is Sigma non-opioid intracellular receptor 1 (Cavia porcellus) (UniProt Q60492). The assay can be described thus: Displacement of [3H]-(+)-pentazocine from sigma-1 receptor in guinea pig brain membranes at 1 uM after 120 mins by microbeta scintillation counting method relative to control. The following applies: Membrane. The assay is classed as cell membranes. The gist of the method:
(§2)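 Single-point screen at 1 µM for displacement of [3H](+)-pentazocine (sigma-1, guinea pig brain membranes) or [3H]-DTG (sigma-2, rat liver membranes, with 100 nM (+)-pentazocine); 25 °C, pH 8.0 Tris buffer. Hits were defined as >50% displacement.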

The target of assay [6] is T2, Sigma intracellular receptor 2 (Rattus norvegicus) (UniProt Q5U3Y7).
T2 sequence (whole entry): T1 sequence (Q5U3Y7 whole entry)
As to the kind of experiment: Displacement of [3H]DTG from sigma-2 receptor in Sprague-Dawley rat liver membranes at 1 uM after 120 mins in presence of (+)-pentazocine by microbeta scintillation counting method relative to control. In kind it is cell membranes. The following applies: Membrane. Summed up:
as §2

Assay [7] can be described thus: Selectivity ratio of Ki for sigma-1 receptor in guinea pig brain membranes to Ki for sigma-2 receptor in Sprague-Dawley rat liver membranes. The assay is classed as cell membranes.

Sigma non-opioid intracellular receptor 1 (Homo sapiens, UniProt Q99720), sequence (Q99720 whole entry): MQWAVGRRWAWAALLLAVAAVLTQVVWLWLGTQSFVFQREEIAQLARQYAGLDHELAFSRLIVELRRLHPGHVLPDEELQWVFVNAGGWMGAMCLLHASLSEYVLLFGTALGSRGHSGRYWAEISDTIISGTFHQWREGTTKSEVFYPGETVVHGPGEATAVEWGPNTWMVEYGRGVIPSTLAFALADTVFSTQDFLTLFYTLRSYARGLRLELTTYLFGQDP
Sigma intracellular receptor 2 (Homo sapiens, UniProt Q5BJF2), sequence (Q5BJF2 whole entry): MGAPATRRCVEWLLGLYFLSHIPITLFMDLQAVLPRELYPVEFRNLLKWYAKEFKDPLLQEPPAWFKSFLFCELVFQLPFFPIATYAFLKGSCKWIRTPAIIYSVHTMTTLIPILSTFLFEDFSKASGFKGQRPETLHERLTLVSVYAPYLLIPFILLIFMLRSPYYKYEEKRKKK
Sigma non-opioid intracellular receptor 1 (Cavia porcellus, UniProt Q60492), sequence (Q60492 whole entry): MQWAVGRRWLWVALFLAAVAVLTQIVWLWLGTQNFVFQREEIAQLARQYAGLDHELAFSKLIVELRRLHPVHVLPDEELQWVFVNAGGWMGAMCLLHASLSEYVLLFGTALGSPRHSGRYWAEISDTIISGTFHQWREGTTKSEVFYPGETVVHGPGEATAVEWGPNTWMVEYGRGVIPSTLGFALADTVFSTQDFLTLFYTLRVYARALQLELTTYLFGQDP
Sigma non-opioid intracellular receptor 1 (Cavia porcellus), sequence (Q60492 whole entry): as above

As to `CCn1c(=O)n(C(=O)NC2C[C@@H]3CC[C@@H](C2)N3C)c2ccccc21` (stereo partly specified), the Ki in [1] stood at 6300 nM; in [2], 32 nM.

For the compound `COc1cc2c(cc1OC)CN(CCCCn1cnc3cc(Cl)c([N+](=O)[O-])cc3c1=O)CC2`, the Ki in [3] and in [4] was more than 1000 nM in each case. In addition, the concentration for half-maximal inhibition (IC50) with Huh-7 and with KYSE-140 was more than 100 nM throughout. Besides, the inhibition in [5] and in [6] was more than 50% each time.

In the case of `COc1cc2c(cc1OC)CN(CCCn1cnc3cc(Cl)c([N+](=O)[O-])cc3c1=O)CC2`, the Ki in [3] and in assay [4] was more than 1000 nM throughout. In addition, the IC50 with Huh-7 and in the assay on KYSE-140 was more than 100 nM each time. In addition, the inhibition in assay [5] and in assay [6] was more than 50% throughout.

On to `c1ccc2c(c1)c1ccccc1n2CCCN1CCN(C2CCCCC2)CC1`, for which the Ki in [1] came out at 3450 nM; in assay [2], 12.6 nM.

In the case of `COc1cc2c(cc1OC)CN(CCn1cnc3cc(Cl)c([N+](=O)[O-])cc3c1=O)CC2`, the Ki in assay [3] and in assay [4] was more than 1000 nM each time. Besides, the IC50 in the assay with Huh-7 and with KYSE-140 was more than 100 nM each time. Besides, the inhibition in [5] and in assay [6] was more than 50% throughout.

In the case of `COc1ccc(C(O)CCCCN2CCc3cc(OC)c(OC)cc3C2)c(C)c1` (stereo unspecified), the results for the Ki in assay [3] and in assay [4] were more than 1000 nM and 5.2 nM, respectively. Besides, in [7], the Ratio Ki was more than 192. Further, the IC50 came to 12500 nM in the assay with Huh-7 and 14900 nM with KYSE-140. In addition, the inhibition in [5] and in assay [6] was more than 50% each time.

On to `COc1ccc(C(O)CCCCN2CCc3cc(OC)c(OC)cc3C2)c(OC)c1` (stereo unspecified), for which the Ki in assay [3] is more than 1000 nM; in assay [4] it was 6.2 nM. Further, the Ratio Ki in assay [7] was more than 161. Also, the inhibition in [5] and in [6] was more than 50% in each case.

Consider `COc1ccc(C(=O)CCN2CCc3cc(OC)c(OC)cc3C2)c(OC)c1`, for which the Ki is more than 1000 nM in assay [3] and 68.1 nM in assay [4]. The Ratio Ki in [7] is more than 14. The IC50 was 75300 nM in the assay with Huh-7 and more than 100 nM in the assay with KYSE-140. Besides, the inhibition in [5] and in assay [6] was more than 50% each time.

Consider `COc1ccc(C(=O)CCN2CCc3cc(OC)c(OC)cc3C2)c(C)c1`, for which the inhibition constant Ki in assay [3] was 13.3 nM; in assay [4], 23.7 nM. Besides, the Ratio Ki in assay [7] amounted to 0.5. The IC50 in the assay with Huh-7 is 42800 nM; in the assay with KYSE-140, 60100 nM. For the same compound, the inhibition in assay [5] and in [6] was more than 50% throughout.

Consider `COc1cc2c(cc1OC)CN(CCC(=O)c1c(C)c(OC)c(OC)c(OC)c1O)CC2`, for which the Ki in [3] and in [4] was more than 1000 nM in each case. In addition, the values for the IC50 in the assay on Huh-7 and in the assay on KYSE-140 were 81600 nM and 93700 nM, respectively. For the same compound, the inhibition in assay [5] and in [6] was more than 50% each time.

With `COc1cc2c(cc1OC)CN(CCCCn1cnc3cc(OC)c(OC)cc3c1=O)CC2`, the Ki in assay [3] was more than 1000 nM; in assay [4], 43.8 nM. The Ratio Ki in [7] is more than 22.8. For the same compound, the IC50 in the assay with Huh-7 and in the assay on KYSE-140 was more than 100 nM each time. The inhibition in assay [5] and in assay [6] was more than 50% throughout.

Regarding `COc1ccc(C(=O)CCCCN2CCc3cc(OC)c(OC)cc3C2)c(OC)c1`, the Ki in assay [3] stood at 32.9 nM; in assay [4], 5.8 nM. Further, the Ratio Ki in assay [7] is 5.6. The IC50 in the assay on Huh-7 is more than 100 nM; with KYSE-140, 88300 nM. In addition, the inhibition in assay [5] and in assay [6] was more than 50% each time.

Consider `COc1cc2c(cc1OC)CN(CCCn1cnc3cc(OC)c(OC)cc3c1=O)CC2`, for which the figures for the inhibition constant (Ki) in [3] and in assay [4] were more than 1000 nM and 13.9 nM, respectively. The Ratio Ki in assay [7] was more than 71.9. In addition, the IC50 in the assay on Huh-7 and in the assay with KYSE-140 was more than 100 nM throughout. In addition, the inhibition in [5] and in assay [6] was more than 50% throughout.

For the compound `COc1ccc(C(O)CCN2CCc3cc(OC)c(OC)cc3C2)c(C)c1` (stereo unspecified), the Ki is more than 1000 nM in assay [3] and 18.2 nM in assay [4]. Also, the Ratio Ki in [7] was more than 55. Further, the concentration for half-maximal inhibition (IC50) in the assay with Huh-7 and in the assay with KYSE-140 was more than 100 nM in each case. For the same compound, the inhibition in [5] and in [6] was more than 50% throughout.

As to `COc1cc2c(cc1OC)CN(CCCCNC(=O)c1cc(I)cc(OC)c1OCC[18F])CC2`, the figures for the Ki in [1] and in assay [2] were 2150 nM and 0.26 nM, respectively.

Consider `COc1ccc(C(=O)CCCCN2CCc3cc(OC)c(OC)cc3C2)c(C)c1`, for which the figures for the Ki in assay [3] and in assay [4] were more than 1000 nM and 5.1 nM, respectively. In addition, the Ratio Ki in [7] is more than 196. Also, the IC50 in the assay with Huh-7 and in the assay on KYSE-140 was more than 100 nM in each case. For the same compound, the inhibition in assay [5] and in [6] was more than 50% in each case.

Take `COc1ccc(C)cc1NC(=O)OC1C[C@H]2CCC[C@H](C1)N2CCCCCCN` (stereo partly specified): the Ki was found to be 1420 nM in assay [1] and 5.19 nM in assay [2].

In the case of `CC[C@H]1C[C@@H]2C[C@H]3c4[nH]c5ccc(OC)cc5c4CCN(C2)[C@@H]13`, the values for the Ki in assay [1] and in assay [2] were 9310 nM and 90.4 nM, respectively.

As for `COc1ccc(C(O)CCN2CCc3cc(OC)c(OC)cc3C2)c(OC)c1` (stereo unspecified), the Ki in assay [3] was more than 1000 nM; in assay [4], 30.2 nM. Moreover, the Ratio Ki in assay [7] was more than 33. The IC50 turned out to be 45900 nM with Huh-7 and 26100 nM in the assay on KYSE-140. Further, the inhibition in [5] and in assay [6] was more than 50% each time.

Take `COc1ccc(C(=O)CN2CCc3cc(OC)c(OC)cc3C2)c(OC)c1`: the Ki in [3] is more than 1000 nM; in assay [4], 53.8 nM. Moreover, the Ratio Ki in [7] is more than 18. Further, the IC50 in the assay on Huh-7 and in the assay on KYSE-140 was more than 100 nM each time. Further, the inhibition in assay [5] and in assay [6] was more than 50% each time.

For `COc1ccc(C(O)CN2CCc3cc(OC)c(OC)cc3C2)c(OC)c1` (stereo unspecified), the Ki in assay [3] was more than 1000 nM; in assay [4], 62 nM. In addition, the Ratio Ki in [7] was more than 16. Further, the IC50 in the assay on Huh-7 and in the assay with KYSE-140 was more than 100 nM in each case. In addition, the inhibition in [5] and in [6] was more than 50% each time.
